Screening data deposited in PubChem BioAssay by several laboratories.
Sampled rows, rich in hits. Any-hit rate of the full collection: about 4.9%.
NF-kB neuron act: compounds increasing NF-kB expression in human neuronal cells. NF-kB reporter expression; hits give high values. fold change at 12.5 µM. 190,000 tested, 1.6% active. AID 1239; in the data active = fold change above about 3.3
APP 5'UTR act: activates APP 5'UTR luciferase reporter. 190,000 tested, 1% active. AID 1276. SH-SY5Y APP 5'UTR luciferase reporter, luminescence; zero percent = DMSO vehicle wells. activation, % at 2 µM;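 active = activation above a set limit, based on mean plus 3 SD of controls, cut at about 140% in these data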
STAT3 activator: increases IL-6 driven STAT3 reporter signal. U3A cells, IL-6 STAT3-luciferase reporter, luminescence; 100% = signal with IL-6 EC80 alone. activation (% of control), % at 5.6 µM. 190,000 tested, 0.91% active;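 active = activation above the screen-wide mean of compound activation plus 3 SD, cut at about 130% in these data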;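 note: 0% = background luminescence of wells with medium and substrate only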
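Detection: reporter luminescence signal / Assay system: STAT1-lacking human U3A cells, STAT3 luciferase reporter / Incubation: compound pre-incubation 1 h before IL-6, then 6 h stimulation at 37 °C / Control set: IL-6-only high control / Read-out: % activation relative to IL-6 control / Probe or stimulus: Interleukin-6, 33 ng/mL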
STAT1 act: STAT1 signaling activation | NIH 3T3 STAT1-luciferase reporter, IFN-gamma, luminescence; 100% = IFN-gamma alone, no compound | activation (% of control), % at 5.5 µM | 200,000 tested, 2.6% active | AID 932;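 active = activation above the screen-wide mean activation plus 3 SD, cut at about 130% in these data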;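 note: raw ratio to IFN-gamma control signal so 100% means no change and 0% no light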
STAT1 blocker: STAT1 signaling inhibition | NIH 3T3 STAT1-luciferase reporter, IFN-gamma, luminescence | inhibition, % at 5.5 µM | 200,000 tested, 0.35% active | AID 920;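 active = inhibition above a set limit, the mean inhibition across all tested compounds plus 3 SD, cut at about 34% in these data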;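 note: 0% = IFN-gamma with DMSO and 100% = IFN-gamma with 300 µM nifuroxazide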
STAT3 blocker: STAT3 signaling inhibition; U3A cells, IL-6 STAT3-luciferase reporter, luminescence; host cell line lacks STAT1; inhibition, % at 5.5 µM; 190,000 tested, 0.89% active; AID 862;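 active = inhibition above the mean inhibition across all screened compounds plus 3 SD, cut at about 44% in these data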;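 note: 0% = DMSO only wells and 100% = 100 µM nifuroxazide control wells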
* marks the source's active call; other numbers are inactive results.

SMILES	NF-kB neuron act	APP 5'UTR act	STAT3 activator	STAT1 act	STAT1 blocker	STAT3 blocker
CC1CCCCC1NC(=O)CN1C(=O)CSc2cc(S(=O)(=O)N3CCCCCC3)ccc21 (stereo not drawn)	1.1	-16	106	97	3	2
CC(=O)Nc1ccc(OS(=O)(=O)c2c(C)cc(C)cc2C)cc1	0.92	9	99	99	-1	7
CCOC(=O)c1c(C)n(OCc2ccccc2)c2ccc3c(no[n+]3[O-])c12	1.3	0	102	109	-11	2
Cc1cccc(/C=N/n2c(-c3cc(-c4ccccc4)n[nH]3)n[nH]c2=S)c1	1.1	11	104	99	1	-1
CC(=O)NCC(=O)N1CCCC(C(=O)c2ccc(Oc3ccccc3)cc2)C1 (stereo not drawn)	1.5	8	106	105	-6	5
O=C(NN=C1CCCCCCCCCCC1)c1ccncc1	0.91	6	97	107	-8	5
Cc1ccc(-c2nsc3c(N4CCC(C(N)=O)CC4)ncnc23)cc1	1.7	142*	114	104	-3	-12
CC(=O)N(C)c1ccc(NC(=O)Nc2ccc(C)c(C)c2)cc1	1	5	90	118	-21	22
CC(C)CCNC(=O)c1cccc(S(=O)(=O)N2CCc3ccccc32)c1	0.88	12	99	101	-1	4
CCc1cccc2c(C(=O)COC(=O)c3ccc(O)cc3)c[nH]c12	1.3	1	114	132*	-36	-14
Cn1c(CNC(=O)c2cccs2)nnc1SCC(=O)Nc1ccccc1	1	19	106	108	-9	-6
CCS(=O)(=O)Nc1ccc(C2=NN(C(=S)Nc3ccccc3)C(c3ccco3)C2)cc1 (stereo not drawn)	1.6	9	103	118	-20	0
O=c1oc2ccccc2n1CSC1=NCCS1	4.2*	23	107	82	20	-4
Cc1ccc(/C=N/n2c(-c3cccs3)n[nH]c2=S)cc1	4.1*	5	82	98	3	24
CCOc1ccc(NC(=O)c2nsc(Cl)c2Cl)cc1	6.4*	234*	96	150*	-56	9
Cc1ccc(-c2csc(N/N=C/c3ccco3)n2)cc1	2.9	25	80	116	-17	26
O=C(O)c1ccc2oc(SCC(=O)N3CCCCC3)nc2c1	1.8	51	120	137*	-40	-20
COc1cc(C(=O)NC2=C(C#N)CCC2)cc(OC)c1OC	0.94	13	98	104	-4	2
CC(C)N(CCc1ccncc1)C(=S)Nc1ccc(F)c(Cl)c1	1.3	7	99	96	3	6
O=C(CSCc1ccccc1F)NCc1ccccc1	1.9	12	106	133*	-33	-2
N#C/C(=C/c1ccc(-c2cc(C(=O)O)cc(C(=O)O)c2)o1)c1nc2ccccc2s1	1.1	-3	92	97	2	13
O=c1c(-c2cc3ccccc3o2)[n+]([O-])c2ccccc2n1OCc1ccccn1	2.1	10	128	142*	-46	-28
CC(C)c1ccc2[nH]c3nc(SCC(=O)N4CCOCC4)nnc3c2c1	1	15	102	131*	-37	4
CSc1ccc(-c2ccco2)nn1	1.7	29	105	129*	-32	-2
Cc1ccc(C)c(NC(=O)c2ccccn2)c1	1.6	17	91	112	-13	16
SMILES	NF-kB neuron act	APP 5'UTR act	STAT3 activator	STAT1 act	STAT1 blocker	STAT3 blocker
Cc1ccc(CSc2nnc(-c3ccco3)o2)cc1	3.9*	53	106	125	-27	-6
O=C(Nc1ccc(Cl)cc1Cl)C1=Cc2ccccc2OC1	5.9*	221*	81	141*	-45	26
O=C(N/N=C/c1sc(=O)n(-c2ccccc2)c1Cl)c1ccccc1	1	89	91	147*	-53	11
Cc1ccc(NC(=O)c2ccccc2O)cc1	6*	131	88	105	-4	18
CC(C)C(=O)N/N=C/c1ccc(OCc2ccccc2)cc1	1.3	7	104	96	4	6
COc1ccc(-c2cc(CS(=O)(=O)c3ccccc3)on2)cc1	3	117	98	142*	-46	11
Brc1cccc(-c2nnc(-c3ccccc3)o2)c1	1	56	110	132*	-34	-11
CCC(C)c1ccccc1NC(=O)C(C)N(C)Cc1cccc(OC)c1 (stereo not drawn)	1.1	-17	103	89	10	4
CCOc1ccc(-n2c(C)nc(O)c2N=Nc2ccccc2)cc1	1.4	0	102	97	2	2
CCCC(=O)n1nc(-c2cccnc2)nc1NCc1ccccc1	0.96	-7	95	105	-7	12
O=S(=O)(c1ccc(F)c(F)c1F)N1CCN(C(=S)Nc2ccccc2)CC1	0.7	15	104	100	-1	-4
NC(=O)/C(=C/c1ccc2c(c1)OCO2)NC(=O)c1ccco1	0.96	-4	87	102	-2	20
CCSc1nnc(NC(=O)/C=C/c2ccc3c(c2)OCO3)s1	1.4	-7	92	105	-6	11
O=C(NCc1ccccc1)c1noc2c1CCCC2	1.4	0	106	99	2	-1
O=C(COc1ccccc1C(=O)Nc1ccccc1)c1ccc(Br)cc1	1.2	9	83	106	-10	25
COc1ccc(Br)cc1C(=O)Nc1cccc(NC(=O)c2ccco2)c1	0.3	-24	82	94	6	24
N=C1C(c2nc3ccccc3s2)=C(O)CN1C1CCCCC1	1.1	42	109	147*	-53	-8
Nc1nonc1N/N=C/c1c(O)ccc2ccccc12	3.3	-3	79	75	25	27
Cc1ccc(/C=N/Nc2cccc(C(=O)O)c2)s1	14*	38	116	81	22	-16
CC1=C/C(=N\NC(=S)Nc2cccnc2)CC(C)(C)C1	1.2	1	106	134*	-36	-8
COc1ccccc1CNC(=O)C1CC(c2ccccc2[N+](=O)[O-])=NO1 (stereo not drawn)	1.6	-4	127	107	-14	-18
C=CCn1c(SCc2c(C)noc2C)nc2ccccc2c1=O	3.4*	-95	103	102	-3	1
Cc1nc(-c2ccc(Cl)cc2)sc1C(=O)O	2.2	46	113	138*	-43	-14
Cc1ccccc1-c1noc(-c2ccccc2F)n1	6.8*	111	105	139*	-42	1
CC(=O)NC1C(=O)Nc2c(C)cc(C)cc21 (stereo not drawn)	1.1	8	95	138*	-43	8
COc1ccc(C(=O)Nn2c(SCC(=O)c3ccccc3)nc3ccccc3c2=O)cc1	0.73	155*	86	105	-6	20
Cc1ccc(N=C2NC(=O)CS2)c(C)c1	1.1	-11	98	94	6	2
